MrgX1 allo act = positive allosteric modulators of MrgX1, primary screen, HEK293 cells, Fluo-4 calcium flux | 0.63% of 310,000 active | Mas-related G-protein coupled receptor member X1 (Homo sapiens), Q96LB2 | B-score at 10 µM | FDSS; stronger effect = higher value;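 active = plate-corrected calcium response at least 3 library SD above typical, normal starting fluorescence, not activating the receptor alone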;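 note: compound read alongside a low EC10 to EC30 dose of BAM8-22 agonist; peak minus trough fluorescence over baseline measured at the second addition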
Target sequence (Q96LB2 whole entry, looked up): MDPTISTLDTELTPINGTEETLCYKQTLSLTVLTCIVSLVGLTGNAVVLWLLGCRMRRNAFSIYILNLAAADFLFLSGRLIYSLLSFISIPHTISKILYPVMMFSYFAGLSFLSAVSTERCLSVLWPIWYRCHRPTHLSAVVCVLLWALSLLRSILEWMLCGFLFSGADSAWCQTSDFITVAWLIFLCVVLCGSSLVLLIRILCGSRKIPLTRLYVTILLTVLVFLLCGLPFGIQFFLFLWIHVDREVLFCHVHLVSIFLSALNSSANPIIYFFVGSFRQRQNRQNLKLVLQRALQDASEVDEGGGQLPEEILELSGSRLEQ
RGS4 block = RGS4 inhibitors, primary screen, cell-based, HEK293 M3R inducible RGS4, calcium flux. Regulator of G-protein signaling 4 (Homo sapiens), P49798. Fluo-4 calcium flux; stronger effect = higher value; triggered by carbachol at its EC20. B-score at 10 µM. 0.45% of 310,000 active;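 active = B-score, a plate-corrected calcium signal, over three deviations above library mean, with baseline fluorescence within five deviations of library mean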;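 note: RGS4 expression induced by doxycycline in cells with stable M3 receptor; B-score is computed from the integrated fluorescence ratio over baseline after carbachol; higher B-score means a larger calcium signal and so more RGS4 inhibition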
Target sequence (P49798 whole entry, looked up): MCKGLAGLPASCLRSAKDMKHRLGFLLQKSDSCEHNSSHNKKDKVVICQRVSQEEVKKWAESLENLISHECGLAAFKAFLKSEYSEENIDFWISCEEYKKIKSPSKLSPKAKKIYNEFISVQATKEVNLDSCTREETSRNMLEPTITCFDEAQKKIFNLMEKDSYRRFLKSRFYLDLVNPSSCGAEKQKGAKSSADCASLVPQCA
RGS4 pot = RGS4 potentiators or activators, primary screen, cell-based, HEK293 M3R inducible RGS4, calcium flux; carbachol calcium flux Fluo4; stronger effect = lower value; B-score at 10 µM; 0.92% of 310,000 active;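 active = B-score of the integrated calcium signal more than 4 SD below the library mean, with starting fluorescence not abnormally high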;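 note: negative B-score means reduced calcium response which marks RGS4 activation or potentiation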
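Material: M3R-expressing HEK293 line, RGS4 induced by doxycycline | Schedule: Overnight RGS4 induction, 30 min dye load 37 °C, 20 min compound RT | Measured by: Fluo4 fluorescence kinetic imaging of calcium | Read-out: Integrated calcium ratio converted to B score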
MrgX1 agonist = agonists of human MrgX1 receptor, primary screen, HEK293 cells, Fluo-4 calcium flux. B-score at 10 µM. Fluo-4 calcium fluorescence, agonist mode; stronger effect = higher value. AID 588627, 2011. 0.44% of 310,000 active;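 active = calcium response B-score plate-corrected fluorescence ratio at least 3 library SD, with starting fluorescence B-score inside 5 SD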
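System: HEK293 cells stably expressing human MrgX1 receptor; Dosing: test compound in the initial addition of three; Schedule: overnight plating, then 30 min 37 °C plus 30 min room-temperature dye loading; Detection: kinetic calcium dye fluorescence, Fluo-4 NW; Controls: per-plate positive and negative controls for Z′ factor.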
MrgX1 antagonist = antagonists of human MrgX1 receptor, primary screen, HEK293 cells, Fluo-4 calcium flux; Mas-related G-protein coupled receptor member X1 (Homo sapiens), Q96LB2; B-score at 10 µM; BAM8-22 antagonism; stronger effect = lower value; AID 588676, 2011; 1.3% of 310,000 active;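 active = calcium-response B-score plate-corrected more than 3 library SD below zero, starting fluorescence within 5 deviations, no agonist response on first addition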;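 note: peak minus trough fluorescence over baseline after final BAM8-22 challenge near maximal dose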
RGS4 block valid = enhanced carbachol calcium response, M3R/RGS4 cells, RGS4 inhibitor project, cell-based, validation screen, HEK293 M3R/RGS4, calcium flux; shares compounds with RGS4 block; carbachol calcium Fluo-4 fluorescence; carbachol added at its EC20; 0 = buffer wells, 100 = carbachol control; calcium response, % at 10 µM; 65% of 1,700 active; AID 492999, 2010;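 active = duplicate-averaged calcium response above the buffer-only control mean plus 5 SD of those controls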;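 note: integrated fluorescence ratio F max minus min over baseline F0; higher response in RGS4-induced cells means RGS4 inhibition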
RGS4 uninduced = carbachol calcium response in non-induced M3R cells, confirmation, counter-screen for RGS4 inhibitor project, cell-based, HEK293 M3R. shares compounds with RGS4 block. carbachol calcium Fluo-4; submaximal (EC20) carbachol stimulus; buffer wells 0%, carbachol control wells 100%. activity (percent), % at 10 µM. 20% of 1,900 active. AID 493000, 2010; call rule not given here;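 note: RGS4 induction absent so cells express M3R without RGS4; higher means more calcium signal and flags a non-specific hit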
RGS4 inh ctr2 = second RGS4 inhibitor counter-screen in uninduced cells lacking carbachol. shares compounds with RGS4 block. HEK293 M3R/RGS4 non-induced, Fluo-4 calcium, no carbachol; normalised: buffer wells 0%, carbachol wells 100%. calcium response (agonist-mode artifact), % at 10 µM. 22% of 1,900 active;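 active = duplicate-averaged calcium rise in uninduced cells above buffer wells' mean plus 5 SD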
Of the large screens only hits and unclear results are named; the others gave an inactive call (follow-up assays come after a bar, where shown). An excerpt weighted towards active compounds, which were near 3.5% of everything screened.

CCOC(=O)c1sc(=S)n(-c2ccccc2)c1N(C(C)=O)C(C)=O	RGS4 block 4.87 | RGS4 block valid inactive | RGS4 uninduced inactive | RGS4 inh ctr2 inactive
CNc1nc2c(N)ncnc2n1[C@H]1O[C@@H](CO)[C@H](O)[C@@H]1O	RGS4 block 6.8 | RGS4 block valid 13% | RGS4 uninduced 36% | RGS4 inh ctr2 inactive
O=C(/C=C/c1ccccc1Cl)c1ccccc(=O)c1O	MrgX1 allo act 8.1, RGS4 block 18 | RGS4 block valid 44% | RGS4 uninduced inactive | RGS4 inh ctr2 10%
O=C(c1cc2n(n1)C(C(F)(F)F)CC(c1ccco1)N2)N1CCc2ccccc2C1 (centres undefined)	RGS4 block 5.2 | RGS4 block valid 8.0% | RGS4 uninduced inactive | RGS4 inh ctr2 28%
O=C(CC1C(=O)NCCN1C(=O)Nc1ccccc1)Nc1ccc(F)cc1 (centres undefined)	none | RGS4 uninduced inactive | RGS4 inh ctr2 inactive
CCOc1cc(/C=C2/C(=N)N3OC(C)=CC3=NC2=O)ccc1OC(=O)c1ccco1	none
Cc1c(/C=N/NC(=O)CNc2ccccc2)c2ccccn2c1C(=O)c1ccncc1	none | RGS4 block valid inactive | RGS4 uninduced inactive | RGS4 inh ctr2 inactive
CCOC(=O)CNC(=O)N1CCCC(CNS(=O)(=O)Cc2ccccc2)C1 (centres undefined)	none
CCC1CN(C(=O)N2CCC(C(=O)NCc3ccco3)CC2)c2cc(C)ccc2O1 (centres undefined)	none
COc1cccc(/C=N/c2sc(Cc3ccccc3)c(C)c2C(N)=O)c1O	RGS4 block 5 | RGS4 block valid 24% | RGS4 uninduced 36% | RGS4 inh ctr2 inactive
COc1cc(=O)n(C)c2c(O)cccc12	none
O=C(c1cc(F)c(F)cc1Cl)N1CCN(c2ncccn2)CC1	none
Cc1nn(C)c(Oc2ccc(Cl)cc2)c1C(=O)Nc1ccc(F)cc1F	none
Cc1nnc(Sc2cc(NCCO)c([N+](=O)[O-])c3nonc23)s1	none (no result: MrgX1 allo act, MrgX1 agonist, MrgX1 antagonist) | RGS4 block valid inactive | RGS4 uninduced inactive | RGS4 inh ctr2 inactive
Oc1ccccc1C=NCCN=Cc1ccccc1O	none
C=C1CCC(OC(C)=O)C2(C)CCC3C(C)C(=O)OC3C12O (centres undefined)	none
Oc1ccc(Cl)cc1C=NCCc1ccccc1	RGS4 block 5.02 | RGS4 block valid 21.5% | RGS4 uninduced 35.0% | RGS4 inh ctr2 11.0%
Cc1ccccc1N1C(=O)CN(Cc2sccc2C)C1=S	none
CCCCOc1ccccc1C(=O)N(Cc1ccc(C)o1)C1CCS(=O)(=O)C1 (centres undefined)	none
COc1ccc(C(=O)/C(=C/O)N=Nc2ccc(F)cc2)cc1	RGS4 block 6.8 | RGS4 block valid 56% | RGS4 uninduced 128% | RGS4 inh ctr2 inactive
C[C@]12C(=O)N(c3ccc(Cl)cc3)C(=O)N1[C@H]1c3ccccc3OC[C@@H]1[C@H]2c1ccccc1	none | RGS4 block valid inactive | RGS4 uninduced inactive | RGS4 inh ctr2 inactive
COc1ccc(C(=O)Cn2cc[n+](C)c2)cc1	none
CCn1c(=O)c2cc(C(=O)N(C)c3cc(C)ccc3OC)sc2c2ccccc21	RGS4 block 6 | RGS4 block valid 30% | RGS4 uninduced 60% | RGS4 inh ctr2 inactive
Cc1nc2cc(NC(=O)c3cccc(S(C)(=O)=O)c3)ccc2o1	none
O=C(CCCn1cnc([N+](=O)[O-])n1)Nc1cccc(O)c1	none
CCCC(=O)Nc1ccccc1Sc1ncnc2scc(-c3ccccc3)c12	none
Cc1csc(NC(=O)COCC(=O)O)c1-c1nc2ccccc2s1	RGS4 block 6.79 | RGS4 block valid 22.0% | RGS4 uninduced inactive | RGS4 inh ctr2 inactive
O=c1cc(N=Nc2ccc(Cl)cc2)[nH]c(=O)[nH]1	RGS4 block 17 | RGS4 block valid 22% | RGS4 uninduced inactive | RGS4 inh ctr2 inactive
Cc1onc(-c2ccc(Cl)cc2)c1-c1ccnc(SCC(=O)Nc2ccc(C(C)C)cc2)n1	none
Cc1ccc(C2CC(c3ccccc3OC(F)F)Nc3ncnn32)cc1 (centres undefined)	none | RGS4 uninduced inactive | RGS4 inh ctr2 inactive
O=c1[nH]c2ccc(Cl)cc2c(-c2ccccc2)c1N1CCN(c2ccccn2)CC1	RGS4 block 7.5 | RGS4 block valid 17% | RGS4 uninduced inactive | RGS4 inh ctr2 inactive
CCC(C)NC(=S)NNC(=O)c1ccc(C(C)(C)C)cc1 (centres undefined)	none
CNC(=O)c1cc2cc(OC)ccc2oc1=O	none
O=C1c2[nH]nc(-c3ccccc3O)c2C(c2ccccc2F)N1Cc1ccco1 (centres undefined)	RGS4 block 16 | RGS4 block valid 34% | RGS4 uninduced 40% | RGS4 inh ctr2 inactive
O=C(NC1CCCCCC1)c1ccc(Br)o1	none
CC(C)Sc1cc(N2CCOCC2)nc(-c2ccccc2)n1	none | RGS4 block valid inactive | RGS4 uninduced 30.0% | RGS4 inh ctr2 10.0%
Cc1ccc(NC(=O)C(=Cc2ccc(C(=O)O)cc2)C(=O)Nc2ccc(C)cc2C)c(C)c1	RGS4 block 10.6 | RGS4 block valid 18.5% | RGS4 uninduced inactive | RGS4 inh ctr2 inactive
O[C@@H](c1cc(C(F)(F)F)nc2c(C(F)(F)F)cccc12)[C@H]1CCCCN1	RGS4 block 5.71 | RGS4 block valid 26.5% | RGS4 uninduced inactive | RGS4 inh ctr2 46.0%
COc1ccc(NC(=O)CSc2nnc(-c3ccccc3)n2N)cc1	none
c1ccc(Nc2nc(N3CCCC3)nc(N3CCOCC3)n2)cc1	none | RGS4 block valid inactive | RGS4 uninduced inactive | RGS4 inh ctr2 inactive

Screens deposited in PubChem BioAssay by Johns Hopkins Ion Channel Center.
